Reference: ChEMBL document CHEMBL2417369, “Synthesis and evaluation of heteroaryl substituted diazaspirocycles as scaffolds to probe the ATP-binding site of protein kinases” (Bioorg Med Chem, 2013)

Experiments:
[1] = target: Fibroblast growth factor receptor 1 (Homo sapiens) (UniProt P11362); experiment: Inhibition of FGFR1 (unknown origin) at 30 uM by microfluidic mobility shift assay relative to control
Method in brief: (§1)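 Single-point screen at 30 µM test compound across a 24-kinase panel in a microfluidic assay format. ATP was set near each enzyme's Km,[ATP]. […] The pan-AGC inhibitor H-89 served as an internal control on every assay plate.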

[2] = target: Epidermal growth factor receptor (Homo sapiens) (UniProt P00533); experiment: Inhibition of EGFR (unknown origin) at 30 uM by microfluidic mobility shift assay relative to control; method in brief: as §1
[3] = system: Tyrosine-protein kinase ABL1 (Homo sapiens), P00519 [Q252H]; experiment: Inhibition of ABL Q252H mutant (unknown origin) at 30 uM by microfluidic mobility shift assay relative to control; format: protein assay; method in brief: as §1
[4] = target: Cyclin-dependent kinase 2 (Homo sapiens) (UniProt P24941); experiment: Inhibition of CDK2 (unknown origin) at 30 uM by microfluidic mobility shift assay relative to control; method in brief: as §1
[5] = target: T1, MAP kinase-activated protein kinase 5 (Homo sapiens) (UniProt Q8IW41); experiment: Inhibition of PRAK (unknown origin) at 30 uM by microfluidic mobility shift assay relative to control
T1 sequence (whole entry): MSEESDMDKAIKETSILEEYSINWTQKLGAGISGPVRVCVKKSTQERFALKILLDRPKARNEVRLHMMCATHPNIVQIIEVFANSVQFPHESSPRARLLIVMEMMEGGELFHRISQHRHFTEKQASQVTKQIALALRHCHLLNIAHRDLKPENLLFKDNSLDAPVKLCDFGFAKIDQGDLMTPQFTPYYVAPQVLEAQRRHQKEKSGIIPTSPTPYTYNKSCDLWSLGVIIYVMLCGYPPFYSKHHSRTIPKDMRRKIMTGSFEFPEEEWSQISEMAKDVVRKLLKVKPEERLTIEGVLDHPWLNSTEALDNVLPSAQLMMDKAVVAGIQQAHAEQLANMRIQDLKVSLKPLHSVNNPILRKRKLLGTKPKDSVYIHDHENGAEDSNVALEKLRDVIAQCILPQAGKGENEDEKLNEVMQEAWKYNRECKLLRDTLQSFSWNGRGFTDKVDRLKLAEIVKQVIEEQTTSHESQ
Method in brief: (§2)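 Single-point screen against a 24-kinase panel in a commercial microfluidic assay format. Compounds were tested at 30 µM, with ATP at approximately the Km,[ATP] of each enzyme. H-89 was included on each assay plate as an internal control.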

[6] = target: T2, Serine/threonine-protein kinase D1 (Homo sapiens) (UniProt Q15139); experiment: Inhibition of PKD1 (unknown origin) at 30 uM by microfluidic mobility shift assay relative to control; method in brief: as §2
T2 sequence (whole entry): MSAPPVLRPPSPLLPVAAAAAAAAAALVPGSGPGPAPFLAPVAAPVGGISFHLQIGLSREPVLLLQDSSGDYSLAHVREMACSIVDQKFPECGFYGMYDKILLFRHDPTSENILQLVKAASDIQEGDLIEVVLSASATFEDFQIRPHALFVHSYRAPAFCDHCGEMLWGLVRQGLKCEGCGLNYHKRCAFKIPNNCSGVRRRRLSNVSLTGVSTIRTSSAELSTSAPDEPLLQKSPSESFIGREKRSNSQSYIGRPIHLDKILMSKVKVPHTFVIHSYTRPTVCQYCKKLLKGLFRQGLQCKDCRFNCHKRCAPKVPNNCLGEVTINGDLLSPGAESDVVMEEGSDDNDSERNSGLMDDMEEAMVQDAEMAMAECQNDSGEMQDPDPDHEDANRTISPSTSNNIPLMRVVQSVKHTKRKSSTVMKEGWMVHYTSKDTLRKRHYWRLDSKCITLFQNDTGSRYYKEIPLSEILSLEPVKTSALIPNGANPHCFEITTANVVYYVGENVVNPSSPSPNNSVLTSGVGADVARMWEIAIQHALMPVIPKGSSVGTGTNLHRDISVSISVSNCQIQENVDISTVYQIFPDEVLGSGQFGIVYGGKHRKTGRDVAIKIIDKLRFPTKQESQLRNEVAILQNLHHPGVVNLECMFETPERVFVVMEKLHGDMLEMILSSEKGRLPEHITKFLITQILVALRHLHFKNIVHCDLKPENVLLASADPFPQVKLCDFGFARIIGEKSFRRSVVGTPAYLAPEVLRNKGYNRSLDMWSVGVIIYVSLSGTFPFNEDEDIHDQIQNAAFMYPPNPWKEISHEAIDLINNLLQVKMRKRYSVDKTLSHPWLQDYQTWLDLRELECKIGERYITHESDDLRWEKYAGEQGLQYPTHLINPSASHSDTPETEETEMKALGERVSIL

[7] = target: T3, Protein kinase C zeta type (Homo sapiens) (UniProt Q05513); experiment: Inhibition of PKCzeta (unknown origin) at 30 uM by microfluidic mobility shift assay relative to control; method in brief: as §2
T3 sequence (whole entry): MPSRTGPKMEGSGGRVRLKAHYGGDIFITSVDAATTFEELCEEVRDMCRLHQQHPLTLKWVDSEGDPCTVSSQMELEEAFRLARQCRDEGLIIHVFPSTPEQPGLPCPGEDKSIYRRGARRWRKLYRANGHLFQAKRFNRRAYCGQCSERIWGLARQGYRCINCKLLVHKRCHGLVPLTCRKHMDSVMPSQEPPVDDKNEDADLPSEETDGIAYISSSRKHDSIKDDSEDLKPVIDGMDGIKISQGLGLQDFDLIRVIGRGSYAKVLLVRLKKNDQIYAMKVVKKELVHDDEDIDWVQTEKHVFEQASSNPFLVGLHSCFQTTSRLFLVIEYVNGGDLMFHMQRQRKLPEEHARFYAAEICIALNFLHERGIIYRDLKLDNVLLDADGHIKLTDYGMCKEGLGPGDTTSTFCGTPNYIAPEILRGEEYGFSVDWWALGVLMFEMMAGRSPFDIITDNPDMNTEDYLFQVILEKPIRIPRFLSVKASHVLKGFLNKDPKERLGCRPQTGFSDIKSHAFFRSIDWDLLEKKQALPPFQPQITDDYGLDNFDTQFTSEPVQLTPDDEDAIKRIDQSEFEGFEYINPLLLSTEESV

[8] = target: Protein kinase C gamma type (Homo sapiens) (UniProt P05129); experiment: Inhibition of PKCgamma (unknown origin) at 30 uM by microfluidic mobility shift assay relative to control; method in brief: as §2
[9] = target: T4, Aurora kinase C (Homo sapiens) (UniProt Q9UQB9); experiment: Inhibition of AURC (unknown origin) at 30 uM by microfluidic mobility shift assay relative to control; method in brief: as §1
T4 sequence (whole entry): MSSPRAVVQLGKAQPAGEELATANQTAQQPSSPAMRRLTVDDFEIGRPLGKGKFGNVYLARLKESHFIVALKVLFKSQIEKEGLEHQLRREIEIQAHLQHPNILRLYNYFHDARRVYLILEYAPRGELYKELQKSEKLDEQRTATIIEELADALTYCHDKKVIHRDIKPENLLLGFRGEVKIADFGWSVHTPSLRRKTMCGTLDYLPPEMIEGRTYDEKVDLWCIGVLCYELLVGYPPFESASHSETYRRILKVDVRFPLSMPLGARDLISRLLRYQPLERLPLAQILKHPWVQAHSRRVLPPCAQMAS

Fibroblast growth factor receptor 1 (Homo sapiens), sequence (P11362 22-822 limits assumed): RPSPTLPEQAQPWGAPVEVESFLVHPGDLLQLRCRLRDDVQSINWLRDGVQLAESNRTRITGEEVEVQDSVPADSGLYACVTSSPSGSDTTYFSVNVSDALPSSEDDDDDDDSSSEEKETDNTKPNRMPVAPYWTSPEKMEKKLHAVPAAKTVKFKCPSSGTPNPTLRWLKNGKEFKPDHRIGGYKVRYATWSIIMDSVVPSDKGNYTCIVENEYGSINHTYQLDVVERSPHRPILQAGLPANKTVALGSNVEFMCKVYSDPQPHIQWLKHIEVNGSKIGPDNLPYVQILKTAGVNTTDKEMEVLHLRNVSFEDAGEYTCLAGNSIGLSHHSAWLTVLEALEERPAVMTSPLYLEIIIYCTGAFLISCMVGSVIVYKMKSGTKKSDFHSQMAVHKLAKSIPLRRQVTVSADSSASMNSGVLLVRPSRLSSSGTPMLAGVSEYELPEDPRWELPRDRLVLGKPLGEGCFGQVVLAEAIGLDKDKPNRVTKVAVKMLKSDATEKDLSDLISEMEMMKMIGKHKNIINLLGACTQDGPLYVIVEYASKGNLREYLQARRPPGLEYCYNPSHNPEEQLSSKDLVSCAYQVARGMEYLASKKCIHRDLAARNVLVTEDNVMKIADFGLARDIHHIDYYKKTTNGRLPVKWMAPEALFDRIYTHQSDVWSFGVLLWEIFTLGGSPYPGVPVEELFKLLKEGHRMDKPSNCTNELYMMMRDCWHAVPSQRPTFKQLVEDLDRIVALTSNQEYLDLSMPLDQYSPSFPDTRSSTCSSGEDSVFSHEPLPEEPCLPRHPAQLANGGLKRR
Epidermal growth factor receptor (Homo sapiens), sequence (P00533 whole entry): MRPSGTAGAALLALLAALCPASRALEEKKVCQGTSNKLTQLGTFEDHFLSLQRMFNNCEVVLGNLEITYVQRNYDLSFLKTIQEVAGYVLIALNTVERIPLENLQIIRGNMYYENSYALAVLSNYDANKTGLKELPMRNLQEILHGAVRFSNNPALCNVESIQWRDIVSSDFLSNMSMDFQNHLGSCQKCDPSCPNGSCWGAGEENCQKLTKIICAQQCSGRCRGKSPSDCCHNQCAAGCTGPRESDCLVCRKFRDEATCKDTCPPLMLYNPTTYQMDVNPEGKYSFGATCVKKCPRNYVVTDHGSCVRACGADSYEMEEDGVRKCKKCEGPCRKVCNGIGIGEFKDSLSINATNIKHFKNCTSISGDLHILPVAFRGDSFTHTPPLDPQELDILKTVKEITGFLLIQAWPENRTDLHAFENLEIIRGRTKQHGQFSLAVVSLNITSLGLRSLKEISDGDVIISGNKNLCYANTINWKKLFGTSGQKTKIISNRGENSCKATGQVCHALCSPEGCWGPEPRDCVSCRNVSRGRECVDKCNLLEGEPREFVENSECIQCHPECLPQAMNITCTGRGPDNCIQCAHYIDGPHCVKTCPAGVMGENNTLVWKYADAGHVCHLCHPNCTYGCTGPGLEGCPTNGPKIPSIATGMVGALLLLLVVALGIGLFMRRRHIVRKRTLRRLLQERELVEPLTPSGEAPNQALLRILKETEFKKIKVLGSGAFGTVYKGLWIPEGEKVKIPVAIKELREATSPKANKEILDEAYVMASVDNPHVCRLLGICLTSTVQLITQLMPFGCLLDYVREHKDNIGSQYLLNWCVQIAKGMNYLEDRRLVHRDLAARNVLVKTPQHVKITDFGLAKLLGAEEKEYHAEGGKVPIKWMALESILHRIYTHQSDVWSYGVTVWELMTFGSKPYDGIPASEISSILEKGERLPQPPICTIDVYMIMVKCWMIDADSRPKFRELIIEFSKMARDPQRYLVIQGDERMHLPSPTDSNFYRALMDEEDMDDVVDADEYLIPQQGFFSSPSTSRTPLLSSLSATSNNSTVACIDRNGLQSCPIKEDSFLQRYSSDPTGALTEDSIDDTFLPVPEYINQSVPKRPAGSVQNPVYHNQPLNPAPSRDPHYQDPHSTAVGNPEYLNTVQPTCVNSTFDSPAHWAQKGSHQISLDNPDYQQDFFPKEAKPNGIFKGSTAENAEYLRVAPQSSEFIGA

inhibition [1] [%] | inhibition [2] [%] | inhibition [3] [%] | inhibition [4] [%] | inhibition [5] [%] | inhibition [6] [%] | inhibition [7] [%] | inhibition [8] [%] | inhibition [9] [%] | SMILES
44 | 3 | 12 | 21 | 8 | 72 | 0 | 86 | 46 | c1ccc(CC2CCNC3(CCN(c4ncnc5[nH]cnc45)CC3)C2)cc1 (racemic)
27 | 10 | 30 | 19 | 14 | 44 | 0 | 77 | 54 | c1ccc(C2CCNC3(CCN(c4ncnc5[nH]cnc45)CC3)C2)cc1 (racemic)
42 | 8 | 30 | 15 | 12 | 12 | 0 | 53 | 61 | c1ccc(CC2CCC3(CCN(c4ncnc5[nH]cnc45)CC3)NC2)cc1 (racemic)
